For test [1], the target named is Mitogen-activated protein kinase 10 (Homo sapiens) (UniProt P53779). Description: Inhibition of JNK3 assessed as residual enzyme activity at 10 uM relative to untreated control. An outline of the steps: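 Assayed with [γ-33P]ATP at 50 µM and 10 mM Mg acetate in 50 mM Tris/HCl pH 7.5, 0.1 mM EGTA, 0.1% 2-mercaptoethanol, 30 min, 21 °C. Phosphoric acid stop, P81 filter capture. ERK2 and Lck are mouse; AMPK is rat. 10 µM compound; % activity remaining relative to control without inhibitor, duplicates.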
Chain of Mitogen-activated protein kinase 10 (Homo sapiens) (P53779 whole entry): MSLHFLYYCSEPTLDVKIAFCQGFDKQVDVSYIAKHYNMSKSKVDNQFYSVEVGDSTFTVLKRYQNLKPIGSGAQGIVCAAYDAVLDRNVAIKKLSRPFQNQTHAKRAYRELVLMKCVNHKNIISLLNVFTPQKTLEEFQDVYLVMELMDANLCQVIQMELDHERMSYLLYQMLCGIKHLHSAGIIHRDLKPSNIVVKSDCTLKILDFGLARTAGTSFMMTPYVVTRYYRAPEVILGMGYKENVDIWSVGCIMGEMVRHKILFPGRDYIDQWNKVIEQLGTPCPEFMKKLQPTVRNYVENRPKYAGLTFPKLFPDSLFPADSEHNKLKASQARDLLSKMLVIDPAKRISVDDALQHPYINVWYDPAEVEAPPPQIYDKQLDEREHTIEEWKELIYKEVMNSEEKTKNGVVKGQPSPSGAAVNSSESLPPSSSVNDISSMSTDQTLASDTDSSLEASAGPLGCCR

Test [2] concerns the target T1, Mitogen-activated protein kinase 13 (Homo sapiens) (UniProt O15264).
T1 sequence (whole entry): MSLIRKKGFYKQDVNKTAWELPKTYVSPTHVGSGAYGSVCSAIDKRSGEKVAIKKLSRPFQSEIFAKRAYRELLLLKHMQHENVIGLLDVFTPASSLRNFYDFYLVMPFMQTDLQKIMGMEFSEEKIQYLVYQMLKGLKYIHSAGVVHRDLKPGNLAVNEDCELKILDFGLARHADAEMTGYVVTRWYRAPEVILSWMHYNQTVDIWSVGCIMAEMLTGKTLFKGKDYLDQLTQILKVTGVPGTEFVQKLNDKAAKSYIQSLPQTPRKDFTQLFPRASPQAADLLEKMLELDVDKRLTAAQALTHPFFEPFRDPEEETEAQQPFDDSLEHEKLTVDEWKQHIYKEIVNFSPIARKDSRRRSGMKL
In words: Inhibition of p38delta assessed as residual enzyme activity at 10 uM relative to untreated control. A digest of the protocol: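 p38γ and p38δ MAPK run at 5 µM [γ-33P]ATP, and p38α at 50 µM, each with 10 mM Mg acetate. Buffer 50 mM Tris/HCl pH 7.5, 0.1 mM EGTA, 0.1% 2-mercaptoethanol. 10 µM compound, 30 min at 21 °C. P81 filter capture. Residual activity relative to control, duplicates.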

The target of test [3] is Calcium/calmodulin-dependent protein kinase kinase 1 (Homo sapiens) (UniProt Q8N5S9). In words: Inhibition of CAMKKalpha assessed as residual enzyme activity at 10 uM relative to untreated control.
Chain of Calcium/calmodulin-dependent protein kinase kinase 1 (Homo sapiens) (Q8N5S9 whole entry, looked up): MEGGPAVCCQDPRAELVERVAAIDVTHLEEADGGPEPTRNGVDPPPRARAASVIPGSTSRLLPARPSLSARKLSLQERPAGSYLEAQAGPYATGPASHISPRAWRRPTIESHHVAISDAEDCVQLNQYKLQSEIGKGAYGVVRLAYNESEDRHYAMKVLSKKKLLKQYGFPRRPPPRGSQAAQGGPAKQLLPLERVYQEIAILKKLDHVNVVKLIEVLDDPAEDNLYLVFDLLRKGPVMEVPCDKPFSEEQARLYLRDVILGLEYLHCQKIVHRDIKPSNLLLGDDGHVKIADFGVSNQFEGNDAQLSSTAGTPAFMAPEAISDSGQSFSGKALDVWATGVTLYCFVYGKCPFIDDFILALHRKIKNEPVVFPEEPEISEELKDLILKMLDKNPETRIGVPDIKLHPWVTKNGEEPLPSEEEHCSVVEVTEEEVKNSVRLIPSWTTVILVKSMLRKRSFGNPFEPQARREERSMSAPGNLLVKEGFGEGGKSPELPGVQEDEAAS
Test [4] addresses T2, Aurora kinase C (Homo sapiens) (UniProt Q9UQB9).
T2 sequence (whole entry): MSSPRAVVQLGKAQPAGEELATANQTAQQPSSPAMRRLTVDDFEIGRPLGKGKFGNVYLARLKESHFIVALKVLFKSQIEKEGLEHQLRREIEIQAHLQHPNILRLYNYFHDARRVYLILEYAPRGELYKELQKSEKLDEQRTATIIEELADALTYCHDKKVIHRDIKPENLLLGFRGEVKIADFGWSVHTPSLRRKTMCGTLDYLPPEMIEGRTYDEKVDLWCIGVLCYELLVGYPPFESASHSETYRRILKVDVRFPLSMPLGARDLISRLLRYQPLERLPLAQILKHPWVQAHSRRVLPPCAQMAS
Description: Inhibition of AURORA C assessed as residual enzyme activity at 10 uM relative to untreated control. An outline of the steps:
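Radiometric filter-binding assay at 21 °C for 30 min. Mix: 50 mM Tris/HCl pH 7.5, 0.1 mM EGTA, 0.1% 2-mercaptoethanol, 10 mM Mg acetate and [γ-33P]ATP (800 cpm/pmol) at 5 µM. Stopped with orthophosphoric acid and spotted on P81. Compound at 10 µM; activity given as % remaining versus no-inhibitor control, duplicates. Kinases human full-length unless noted.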

In test [5] the test system is ROCK2 (Rattus norvegicus). Description: Inhibition of ROCK2 assessed as residual enzyme activity at 10 uM relative to untreated control.
Test [6] relates to PC-3. Description: Antiproliferative activity against human PC3 cells after 48 hrs by resazurin dye reduction assay. The note with it: PC-3, 48 h. Type of test: functional, cell-based. A digest of the protocol:
(§1)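 Cells (human fibroblast primary culture, or PC3, DU145 or PA1 cancer lines) were kept as monolayers in Glutamax MEM with Earle's salts, 10% FCS, pyruvate, nonessential amino acids and gentamicin, at 37 °C in 5% CO2. 5×10^3 cells/well adhered for 16 h, then had 48 h continuous drug exposure (20 mM DMSO stock). Resazurin 25 µg/mL for 1 h; fluorescence ex 530/em 590 nm. IC50 from blank-corrected concentration–survival curves versus control wells.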
A general note: Resazurin is reduced to fluorescent resorufin, in cell work by metabolically active cells.

Test [7] relates to DU-145. Description: Antiproliferative activity against human DU145 cells after 48 hrs by resazurin dye reduction assay. Type of test: functional, cell-based. The settings on record: DU-145, 48 h. A digest of the protocol:
as §1

Test [8] has as its system PA-1. Description: Antiproliferative activity against human PA1 cells after 48 hrs by resazurin dye reduction assay. Type of test: functional, cell-based. The settings on record: PA-1, 48 h. A digest of the protocol: as §1
The nature of test [9]: Antiproliferative activity against human fibroblasts after 48 hrs by resazurin dye reduction assay. Type of test: cell-based. The settings on record: Fibroblast. A digest of the protocol: as §1

pIC50: −log10 of the molar value.

`c1ccc2c(c1)[nH]c1c3cc[nH]c3ccc21`: the Activity in test [1] is 111%; in test [2], 89%; in [3], 92%; in test [4] it was 99%; in [5] it was 89%.

Regarding `O=Cc1c[nH]c2ccc3c4ccccc4[nH]c3c12`, the Activity turned out to be 96% in test [1]; 83% in test [2]; 90% in test [3]; 104% in test [4]; 86% in test [5].

Take `c1ccc2c(c1)[nH]c1c2ccc2cc[nH]c21`: the Activity in test [1] was 108%; in [2], 78%; in [3], 76%; in [4] it was 85%; in test [5], 86%.

For `O=Cc1c[nH]c2c1ccc1c3ccccc3[nH]c12`, the Activity in test [1] turned out to be 113%; in test [3], 42%; in test [4], 79%. Also, the pIC50 in test [6] was 5.02; in test [7], 4.59; in test [8], 5.35; in test [9], 4.68.

The term pIC50 denotes the negative decadic logarithm of the IC50, by convention in mol/L.

Values taken from ChEMBL document CHEMBL1154186, “Synthesis, kinase inhibitory potencies, and in vitro antiproliferative evaluation of new Pim kinase inhibitors” (J Med Chem, 2009).
